Test results as given in ChEMBL document CHEMBL2429733, “Meroterpenoids with diverse ring systems from the sponge-associated fungus Alternaria sp. JJY-32” (J Nat Prod, 2013).
Counter-ions that a name gives are not always drawn. Active and inactive are the calls of the source. The calls are words filed in the database; no cut-off is given here.

Legend:
[1] = Inhibition of LPS-induced NF-kappaB (unknown origin) activation transfected in mouse RAW264.7 cells preincubated for 2 hrs followed by LPS challenge measured after 4 hrs by luciferase reporter gene assay; format: cell-based
How it was run: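 RAW264.7 cells were seeded at 2.5 × 10^5 per well and held at 37 °C for 24 h. They were then transiently transfected with pNF-κB-Luc plasmid (0.5 μg/well) using lipofectamine 2000. After 24 h, compounds were added for 2 h, then LPS (0.1 μg/mL) for a further 4 h. Read-out was Steady-Glo luciferase, with PDTC as the positive control, and IC50 was derived.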

HL-60 = experiment: Cytotoxicity against human HL60 cells; format: functional, cell-based
How it was run: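 Growth of human tumour cells measured by the MTT or SRB method, with adriamycin as the positive control.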

A549 = experiment: Cytotoxicity against human A549 cells

Row | Compound | IC50 [1] [µM] | Activity (HL-60) | IC50 (HL-60) [nM] | IC50 (A549) [nM]
1 | CC(C)=CCCC(C)(O)[C@@H]1CC[C@@]2(C)OC3=C(C[C@@H]12)C(=O)CC[C@H]3O (stereo partly drawn) [TRICYCLOALTERNARENE C] | 75 | inactive |  | 
2 | S=C(S)N1CCCC1 [PYRROLIDINE DITHIOCARBAMIC ACID, AMMONIUM SALT] | 3 |  |  | 
3 | C/C(=C\CC[C@]1(C)OC2=C(C[C@@H]1O)C(=O)CC[C@H]2O)CC/C=C(\C)C(=O)O | > 100 | inactive |  | 
4 | C/C(=C\CC[C@](C)(O)[C@@H]1CC2=C(CC[C@@H](O)C2=O)O1)CC[C@@H](O)C(C)(C)O | 70 | inactive |  | 
5 | C/C(=C\CC[C@]1(C)OC2=C(C[C@@H]1O)C(=O)[C@H](O)CC2)CC/C=C(\C)C(=O)O | > 100 | inactive |  | 
6 | CC(C)=CCC[C@](C)(O)[C@H](O)CC[C@](C)(O)[C@@H]1CC2=C(CC[C@@H](O)C2=O)O1 | 62 | inactive |  | 
7 | CO[C@@H]1C[C@H](O)C2=C(C[C@H]3[C@H](C(C)(O)CCC=C(C)C)CC[C@@]3(C)O2)C1=O (stereo partly drawn) [TRICYCLOALTERNARENE B] | 76 | inactive |  | 
8 | COc1cccc2c1C(=O)c1c(O)c3c(c(O)c1C2=O)C[C@@](O)(C(=O)CO)C[C@@H]3O[C@H]1C[C@H](N)[C@H](O)[C@H](C)O1 [DOXORUBICIN] |  |  | 90 | 350
9 | C/C(=C\CC[C@](C)(O)[C@@H]1CC2=C(O1)[C@H](O)CCC2=O)CC/C=C(\C)C(=O)O | 67 | inactive |  | 
10 | C/C(=C\CC[C@](C)(O)[C@@H]1CC2=C(CC[C@@H](O)C2=O)O1)CC/C=C(\C)C(=O)O | 85 | inactive |  | 

Further lines, with some results ahead:

Row | IC50 [1] [µM] | Compound | Activity (HL-60) | IC50 (HL-60) [nM] | IC50 (A549) [nM]
11 | 42 | CO[C@@H]1C[C@H](O)C(O)=C(C/C=C(\C)CC/C=C(\C)CCCC(C)C(=O)O)C1=O (stereo partly drawn) | inactive |  | 
12 | 39 | C/C(C=O)=C\CC[C@@H](C)C1=CC[C@@]2(C)OC3=C(C[C@@H]12)C(=O)[C@H](O)CC3 | inactive |  | 
13 | 52 | CC(C)=CCC[C@H](C)[C@@H]1CC[C@](C)(O)[C@]12CC1=C(O2)[C@H](O)CCC1=O [TRICYCLOALTERNARENE A] | inactive |  | 
14 | 47 | C/C(=C\Cc1cc(C(=O)O)cc(O)c1O)CC/C=C(\C)CC[C@@H](O)C(C)(C)O [(+)-MONOCYCLOALTERNARENE B] | inactive |  | 
15 | 50 | C/C(=C\CC[C@@H](C)C1=CC[C@@]2(C)OC3=C(C[C@@H]12)C(=O)[C@H](O)CC3)CO | inactive |  | 
16 | 58 | CO[C@@H]1C[C@H](O)C(O)=C(C/C=C(\C)CC/C=C(\C)CC/C=C(\C)C(=O)O)C1=O | inactive |  | 
17 | 45 | COc1ccc(O)c(C/C=C(\C)CC/C=C(\C)CC[C@@H](O)C(C)(C)O)c1O [(+)-MONOCYCLOALTERNARENE A] | inactive |  | 
